Publication PMC5697680 (Clinical Pharmacology in Drug Development, 2017)

Columns and labels:
[1] = tested on: OCT2/MATE renal transporter; conditions: results in increased exposure to OCT2 substrates such as metformin; cited from earlier work
Tolerability assessment = assay type: in vivo, healthy adults
How it was run: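 Healthy adults (18-65 years) got five single oral 20 mg doses of test compound (granule suspension or dispersible tablet in low- or high-mineral water, immediate or after 30-minute hold). Dosing followed a Latin square, fasted in the morning, with at least 7 days' washout. AEs and SAEs were recorded from first dose to follow-up at least 7 days post-dose, along with labs, vital signs, ECG and physical exams. Results were summarized as subject numbers and percentages.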

[2] = cited from earlier work

## C[C@@H]1CCO[C@H]2Cn3cc(C(=O)NCc4ccc(F)cc4F)c(=O)c(O)c3C(=O)N12 [DTG, Dolutegravir]
[1]
  effect on OCT2/MATE renal transporter: inhibition
Tolerability assessment; 15 participants, all five single 20 mg treatments
  AEs reported, number of subjects: 9 subjects
Tolerability assessment; 15 participants, all treatments
  SAEs, AEs leading to withdrawal, or deaths: No SAEs
Tolerability assessment; two reports of nausea in one subject, resolved on the same day
  drug‐related AEs (nausea, mild), number of subjects: 1 n
[2]; concomitant administration
  reduction of DTG exposure by magnesium‐ and aluminum‐containing antacid: 70%
[2]; fasting conditions
  reduction of DTG plasma exposure by calcium supplement: 39%
  reduction of DTG plasma exposure by iron supplement: 54%
